Three compounds from ChEMBL document CHEMBL1122162, “Carbocyclic analogue of 3-deazaadenosine: a novel antiviral agent using S-adenosylhomocysteine hydrolase as a pharmacological target” (1982) can be followed below.

Assay [1] is filed under the species Mus musculus. Kind of assay: In vitro antiviral activity against herpes simplex virus type 1 (strain E-377) grown in mouse fibroblasts cells, clone L-929, expressed as virus ration (VR). Type of assay: functional, Fibroblast.
The species named for assay [2] is Rattus norvegicus. Kind of assay: Inhibition of oncogenic transformation expressed as number of foci on day 5 in HL-23 virus infected rat kidney cells (NRK 153C17) at 0 uM. In kind it is functional. The method, boiled down: (§1)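 NRK 153 C1 7 rat kidney cells infected with HL-23 virus in the presence of compound at 0–4 μM. Foci were stained with Giemsa and counted per dish on day 5. % inhibition was derived from focus counts relative to the untreated dish.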

The species named for assay [3] is Rattus norvegicus. The assay can be described thus: Inhibition of oncogenic transformation expressed as %control cell number on day 3 in HL-23 virus infected rat kidney cells (NRK 153C17) at 2 uM. In kind it is functional. The method, boiled down: (§2)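 Normal rat kidney cells (NRK 153 C1 7) infected with HL-23 virus, a C-type virus isolated from human acute myelogenous leukemia cells, and exposed to compound at 0–4 μM. Cell number determined on day 3 and expressed as % of control.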

Assay [4] is filed under the species Rattus norvegicus. The assay can be described thus: Percent inhibition of oncogenic transformation of HL-23 virus infected rat kidney cells (NRK 153C17) at 4 uM. Type of assay: functional. The method, boiled down: as §1
Assay [5] is filed under the species Mus musculus. The assay can be described thus: In vitro antiviral activity against herpes simplex virus type 1 (strain E-377) grown in mouse fibroblasts cells, clone L-929, expressed as virus rating (VR). Type of assay: functional, Fibroblast.
Assay [6] is filed under the species Mus musculus. The assay can be described thus: In vitro antiviral activity against vaccinia virus (strain Lederle chorioallantoic) grown in mouse fibroblasts cells, clone L-929, expressed as VR. In kind it is functional, Fibroblast.
The species named for assay [7] is Rattus norvegicus. The assay can be described thus: Inhibition of oncogenic transformation expressed as number of foci on day 5 in HL-23 virus infected rat kidney cells (NRK 153C17) at 4 uM. Type of assay: functional. The method, boiled down:
as §1

Assay [8] is filed under the species Mus musculus. The assay can be described thus: Effect in mouse infected with vaccinia virus; observed effects seen. Type of assay: functional, organism-based.
Assay [9] is filed under the species Mus musculus. Kind of assay: Minimum Inhibitory concentration of the drug required for 50% inhibition of vaccinia virus (strain Lederle chorioallantoic) -induced cytopathogenic effects in infected cell cultures. In kind it is functional. On the technique in general: Protection from cytopathic effect is a common read-out in antiviral testing.
The species named for assay [10] is Rattus norvegicus. The assay can be described thus: Inhibition of oncogenic transformation expressed as %control cell number on day 3 in HL-23 virus infected rat kidney cells (NRK 153C17) at 0.5 uM. Type of assay: functional. The method, boiled down:
as §2

The species named for assay [11] is Rattus norvegicus. Kind of assay: Inhibition of oncogenic transformation expressed as number of foci on day 5 in HL-23 virus infected rat kidney cells (NRK 153C17) at 0.25 uM. In kind it is functional. The method, boiled down: as §1
For assay [12], the species on record is Rattus norvegicus. Kind of assay: Percent inhibition of oncogenic transformation of HL-23 virus infected rat kidney cells (NRK 153C17) at 0 uM. In kind it is functional. The method, boiled down: as §1
The species entered for assay [13] is Rattus norvegicus. The assay can be described thus: Inhibition of oncogenic transformation expressed as %control cell number on day 3 in HL-23 virus infected rat kidney cells (NRK 153C17) at 1 uM. Type of assay: functional. The method, boiled down: as §2
Assay [14] is filed under the species Rattus norvegicus. Kind of assay: Inhibition of oncogenic transformation expressed as number of foci on day 5 in HL-23 virus infected rat kidney cells (NRK 153C17) at 0.5 uM. Type of assay: functional. The method, boiled down:
as §1

The species entered for assay [15] is Rattus norvegicus. The assay can be described thus: Inhibition of oncogenic transformation was assayed by infecting normal rat kidney cells (NRK 153C17) with HL-23 virus and counting the %control cell number on day 3 at a concentration of 0 uM. In kind it is functional. The method, boiled down:
as §2

For assay [16], the species on record is Mus musculus. Kind of assay: Minimum Inhibitory concentration of the drug required for 50% inhibition of herpes simplex virus type 1 (strain E-377) -induced cytopathogenic effects in infected cell cultures. In kind it is functional.
The species entered for assay [17] is Rattus norvegicus. Kind of assay: Inhibition of oncogenic transformation expressed as number of foci on day 5 in HL-23 virus infected rat kidney cells (NRK 153C17) at 2 uM. Type of assay: functional. The method, boiled down:
as §1

For assay [18], the species on record is Rattus norvegicus. Kind of assay: Inhibition of oncogenic transformation expressed as number of foci on day 5 in HL-23 virus infected rat kidney cells (NRK 153C17) at 1 uM. Type of assay: functional. The method, boiled down: as §1
The species named for assay [19] is Rattus norvegicus. The assay can be described thus: Percent inhibition of oncogenic transformation of HL-23 virus infected rat kidney cells (NRK 153C17) at 0.5 uM. Type of assay: functional. The method, boiled down: as §1
The species named for assay [20] is Rattus norvegicus. Kind of assay: Percent inhibition of oncogenic transformation of HL-23 virus infected rat kidney cells (NRK 153C17) at 2 uM. In kind it is functional. The method, boiled down:
as §1

Assay [21] is filed under the species Mus musculus. Kind of assay: Effect in mouse infected with herpes simplex virus type-1; observed effects diminished with time. In kind it is functional, organism-based.
The species named for assay [22] is Rattus norvegicus. The assay can be described thus: Inhibition of oncogenic transformation expressed as %control cell number on day 3 in HL-23 virus infected rat kidney cells (NRK 153C17) at 0.25 uM. In kind it is functional. The method, boiled down: as §2
For assay [23], the species on record is Rattus norvegicus. Kind of assay: Inhibition of oncogenic transformation expressed as %control cell number on day 3 in HL-23 virus infected rat kidney cells (NRK 153C17) at 4 uM. In kind it is functional. The method, boiled down:
as §2

The species entered for assay [24] is Rattus norvegicus. The assay can be described thus: Percent inhibition of oncogenic transformation of HL-23 virus infected rat kidney cells (NRK 153C17) at 1 uM. In kind it is functional. The method, boiled down: as §1
For assay [25], the species on record is Rattus norvegicus. Kind of assay: Percent inhibition of oncogenic transformation of HL-23 virus infected rat kidney cells (NRK 153C17) at 0.25 uM. In kind it is functional. The method, boiled down:
as §1

The species entered for assay [26] is Mus musculus. Kind of assay: Effect in mouse infected with herpes simplex virus type-1; observed effects seen. Type of assay: functional, organism-based.
The species named for assay [27] is Mus musculus. Kind of assay: Minimum Inhibitory concentration of the drug required for 50% inhibition vaccinia virus (strain Lederle chorioallantoic)-induced cytopathogenic effects in infected cell cultures. In kind it is functional.

Molecules are shown by their SMILES. Values after ≈ are worked out from the molar mass of the structure shown. Active and inactive are the calls of the source. The rule behind the calls is not given here.

In the assay filed under Mus musculus [1], `Nc1nccc2c1ncn2[C@@H]1O[C@H](CO)[C@@H](O)[C@H]1O` returned a Virus rating of 0.5.

Broadly, the inhibition is how much of the control response was suppressed. A low value points to a weak effect. As usually defined, the Inhibition is the share of the control response that was lost under treatment. Read a low Inhibition as a weak effect. As to `Nc1nccc2c1ncn2[C@@H]1C[C@H](CO)[C@@H](O)[C@H]1O` [3-DEAZAARISTEROMYCIN A], the “No. of foci per dish” value in the assay listed under Rattus norvegicus [2] turned out to be 115; in the assay filed under Rattus norvegicus [7], 1; in the assay listed under Rattus norvegicus [11], 64; in the assay listed under Rattus norvegicus [14], 65; in the assay listed under Rattus norvegicus [17] it was 9; in the assay filed under Rattus norvegicus [18] it was 28. Also, the Control cell number is 71% in the assay filed under Rattus norvegicus [3]; 96% in the assay listed under Rattus norvegicus [10]; 81% in the assay listed under Rattus norvegicus [13]; 100% in the assay listed under Rattus norvegicus [15]; 100% in the assay listed under Rattus norvegicus [22]; 53% in the assay listed under Rattus norvegicus [23]. In the assay filed under Rattus norvegicus [4], this compound yielded an inhibition at 4 µM of 99%. Besides, the figures for the Virus rating in the assay filed under Mus musculus [5] and in the assay filed under Mus musculus [6] were 1.1 and 2.8, respectively. The Activity entry is given as “observed effects seen” in the assay filed under Mus musculus [8] and “+ to +/-” in the assay filed under Mus musculus [21]. The MIC in the assay filed under Mus musculus [9] worked out at 1.9 µg/mL (≈ 7.19 µM); in the assay listed under Mus musculus [16], 238 µg/mL (≈ 901 µM). In the assay listed under Rattus norvegicus [12], this compound displayed an Inhibition of 0%. The same compound yielded an inhibition at 0.5 µM in the assay filed under Rattus norvegicus [19] of 44%. The compound further yielded an inhibition at 2 µM in the assay filed under Rattus norvegicus [20] of 92%. Moreover, the inhibition at 1 µM in the assay listed under Rattus norvegicus [24] was found to be 76%. Moreover, at 0.25 µM the inhibition in the assay listed under Rattus norvegicus [25] was 44%.

With `Nc1ncnc2c1ncn2[C@@H]1O[C@H](CO)[C@@H](O)[C@@H]1O` [VIDARABINE], the Virus rating came to 3.2 in the assay listed under Mus musculus [5] and 1.2 in the assay listed under Mus musculus [6]. In addition, the result in the assay filed under Mus musculus [8] and in the assay filed under Mus musculus [26] was Active. In addition, the MIC in the assay listed under Mus musculus [16] stood at 2.1 µg/mL (≈ 7.86 µM); in the assay listed under Mus musculus [27] it was 19.2 µg/mL (≈ 71.8 µM).
